Source: ChEMBL document CHEMBL2424622, “Development of amino-pyrimidine inhibitors of c-Jun N-terminal kinase (JNK): kinase profiling guided optimization of a 1,2,3-benzotriazole lead” (Bioorg Med Chem Lett, 2013)

What was measured:
LIM domain kinase 1 = LIM domain kinase 1 (Homo sapiens, UniProt P53667); test: Competitive binding affinity to LIMK1 (unknown origin) at 10 uM in presence of ATP relative to control
Procedure, shortened: (§1)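 In vitro ATP-site competition binding assay, part of profiling against a diverse panel of 128 kinases. Each compound was tested at a single concentration of 10 µM. Kinome selectivity was summarized as S15 selectivity scores.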

[1] = target: T1, Serine/threonine-protein kinase 36 (Homo sapiens) (UniProt Q9NRP7); test: Competitive binding affinity to STK36 (unknown origin) at 10 uM in presence of ATP relative to control
T1 sequence (whole entry): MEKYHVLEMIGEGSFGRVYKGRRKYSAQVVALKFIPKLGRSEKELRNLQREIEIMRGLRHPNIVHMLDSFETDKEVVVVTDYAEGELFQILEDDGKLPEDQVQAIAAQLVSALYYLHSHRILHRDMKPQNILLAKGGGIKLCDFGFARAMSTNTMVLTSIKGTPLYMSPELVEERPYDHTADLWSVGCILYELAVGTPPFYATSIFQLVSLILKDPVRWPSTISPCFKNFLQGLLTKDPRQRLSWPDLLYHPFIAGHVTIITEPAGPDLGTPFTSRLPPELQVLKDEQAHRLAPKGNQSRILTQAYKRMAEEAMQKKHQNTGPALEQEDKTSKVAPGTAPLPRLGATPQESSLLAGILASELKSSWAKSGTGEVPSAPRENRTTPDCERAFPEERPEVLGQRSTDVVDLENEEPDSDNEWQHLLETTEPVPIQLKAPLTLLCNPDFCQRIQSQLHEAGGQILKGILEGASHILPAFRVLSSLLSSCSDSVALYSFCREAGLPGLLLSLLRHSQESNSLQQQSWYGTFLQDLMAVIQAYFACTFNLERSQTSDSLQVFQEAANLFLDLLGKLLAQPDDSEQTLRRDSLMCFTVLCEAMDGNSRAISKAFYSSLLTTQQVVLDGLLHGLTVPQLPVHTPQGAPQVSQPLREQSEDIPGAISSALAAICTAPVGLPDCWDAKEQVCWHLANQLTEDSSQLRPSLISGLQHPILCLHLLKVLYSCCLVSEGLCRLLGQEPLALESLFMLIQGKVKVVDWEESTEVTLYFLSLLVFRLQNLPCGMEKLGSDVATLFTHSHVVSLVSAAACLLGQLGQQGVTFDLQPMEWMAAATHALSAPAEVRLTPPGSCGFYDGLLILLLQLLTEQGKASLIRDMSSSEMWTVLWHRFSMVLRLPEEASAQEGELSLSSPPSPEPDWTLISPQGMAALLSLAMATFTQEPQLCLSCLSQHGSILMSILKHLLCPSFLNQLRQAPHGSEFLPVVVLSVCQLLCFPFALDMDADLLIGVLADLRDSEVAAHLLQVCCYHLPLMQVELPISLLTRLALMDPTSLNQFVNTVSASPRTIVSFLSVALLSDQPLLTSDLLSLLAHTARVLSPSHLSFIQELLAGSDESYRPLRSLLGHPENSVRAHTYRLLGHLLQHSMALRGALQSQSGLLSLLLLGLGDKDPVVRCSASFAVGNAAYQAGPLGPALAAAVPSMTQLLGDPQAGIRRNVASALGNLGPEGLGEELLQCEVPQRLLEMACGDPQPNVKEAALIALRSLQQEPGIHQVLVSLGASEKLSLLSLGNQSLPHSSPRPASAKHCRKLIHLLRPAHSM
Procedure, shortened: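 In vitro ATP-site competition binding assay across a diverse panel of 128 kinases, with each compound tested at a single concentration. Kinase binding is expressed relative to control.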

[2] = target: Serine/threonine-protein kinase PAK 1 (Homo sapiens) (UniProt Q13153); test: Competitive binding affinity to PAK1 (unknown origin) at 10 uM in presence of ATP relative to control
Chain of Serine/threonine-protein kinase PAK 1 (Homo sapiens) (Q13153 whole entry): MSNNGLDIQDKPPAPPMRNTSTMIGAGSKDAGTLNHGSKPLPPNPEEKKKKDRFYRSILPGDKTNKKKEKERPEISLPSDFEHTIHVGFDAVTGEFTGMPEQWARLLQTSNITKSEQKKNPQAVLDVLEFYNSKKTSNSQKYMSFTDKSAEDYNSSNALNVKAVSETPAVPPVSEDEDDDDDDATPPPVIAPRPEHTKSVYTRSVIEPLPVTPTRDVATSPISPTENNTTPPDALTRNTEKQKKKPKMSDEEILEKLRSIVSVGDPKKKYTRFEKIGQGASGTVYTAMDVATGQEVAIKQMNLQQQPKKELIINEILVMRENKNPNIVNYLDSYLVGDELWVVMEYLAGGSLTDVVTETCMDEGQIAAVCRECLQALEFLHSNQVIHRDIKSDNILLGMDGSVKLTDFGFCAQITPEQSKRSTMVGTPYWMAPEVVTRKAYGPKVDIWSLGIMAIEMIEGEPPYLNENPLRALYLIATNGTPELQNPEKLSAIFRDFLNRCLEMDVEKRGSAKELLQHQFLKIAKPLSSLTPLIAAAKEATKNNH
Procedure, shortened: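 In vitro ATP-site competition binding assay across a diverse panel of 128 kinases, with compound tested at a single concentration. Kinase selectivity scores (S15) were calculated from the panel profiles.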

[3] = target: Serine/threonine-protein kinase B-raf (Homo sapiens) (UniProt P15056); test: Competitive binding affinity to BRAF (unknown origin) at 10 uM in presence of ATP relative to control
[4] = target: Insulin receptor (Homo sapiens) (UniProt P06213); test: Competitive binding affinity to INSR (unknown origin) at 10 uM in presence of ATP relative to control; procedure, shortened: as §1
[5] = target: Mitogen-activated protein kinase kinase kinase kinase 5 (Homo sapiens) (UniProt Q9Y4K4); test: Competitive binding affinity to MAP4K5 (unknown origin) at 10 uM in presence of ATP relative to control; procedure, shortened: as §1
Chain of Mitogen-activated protein kinase kinase kinase kinase 5 (Homo sapiens) (Q9Y4K4 whole entry, looked up): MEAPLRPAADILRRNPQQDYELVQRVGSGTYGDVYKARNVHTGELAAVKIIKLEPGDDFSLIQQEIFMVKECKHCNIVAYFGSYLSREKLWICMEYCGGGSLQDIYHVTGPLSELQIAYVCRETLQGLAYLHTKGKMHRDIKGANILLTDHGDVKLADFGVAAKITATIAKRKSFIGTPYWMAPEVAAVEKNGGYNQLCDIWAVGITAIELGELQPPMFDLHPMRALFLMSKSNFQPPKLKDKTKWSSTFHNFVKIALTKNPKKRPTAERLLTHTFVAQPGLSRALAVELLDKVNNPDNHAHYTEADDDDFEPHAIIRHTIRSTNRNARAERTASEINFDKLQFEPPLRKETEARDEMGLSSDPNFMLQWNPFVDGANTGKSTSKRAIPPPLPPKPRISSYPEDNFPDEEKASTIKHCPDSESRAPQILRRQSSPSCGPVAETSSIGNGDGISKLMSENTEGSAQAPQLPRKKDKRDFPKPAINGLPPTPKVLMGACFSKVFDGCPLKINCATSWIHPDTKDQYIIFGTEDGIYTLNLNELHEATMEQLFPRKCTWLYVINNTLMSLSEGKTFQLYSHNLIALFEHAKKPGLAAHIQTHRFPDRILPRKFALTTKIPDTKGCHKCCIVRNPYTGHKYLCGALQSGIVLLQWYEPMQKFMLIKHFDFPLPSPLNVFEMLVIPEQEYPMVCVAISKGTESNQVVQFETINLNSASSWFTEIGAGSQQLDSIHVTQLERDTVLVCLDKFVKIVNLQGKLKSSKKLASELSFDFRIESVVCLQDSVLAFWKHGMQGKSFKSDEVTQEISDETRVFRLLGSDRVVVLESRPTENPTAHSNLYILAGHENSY

[6] = target: Ephrin type-A receptor 5 (Homo sapiens) (UniProt P54756); test: Competitive binding affinity to EPHA5 (unknown origin) at 10 uM in presence of ATP relative to control; procedure, shortened: as §1
Chain of Ephrin type-A receptor 5 (Homo sapiens) (P54756 whole entry): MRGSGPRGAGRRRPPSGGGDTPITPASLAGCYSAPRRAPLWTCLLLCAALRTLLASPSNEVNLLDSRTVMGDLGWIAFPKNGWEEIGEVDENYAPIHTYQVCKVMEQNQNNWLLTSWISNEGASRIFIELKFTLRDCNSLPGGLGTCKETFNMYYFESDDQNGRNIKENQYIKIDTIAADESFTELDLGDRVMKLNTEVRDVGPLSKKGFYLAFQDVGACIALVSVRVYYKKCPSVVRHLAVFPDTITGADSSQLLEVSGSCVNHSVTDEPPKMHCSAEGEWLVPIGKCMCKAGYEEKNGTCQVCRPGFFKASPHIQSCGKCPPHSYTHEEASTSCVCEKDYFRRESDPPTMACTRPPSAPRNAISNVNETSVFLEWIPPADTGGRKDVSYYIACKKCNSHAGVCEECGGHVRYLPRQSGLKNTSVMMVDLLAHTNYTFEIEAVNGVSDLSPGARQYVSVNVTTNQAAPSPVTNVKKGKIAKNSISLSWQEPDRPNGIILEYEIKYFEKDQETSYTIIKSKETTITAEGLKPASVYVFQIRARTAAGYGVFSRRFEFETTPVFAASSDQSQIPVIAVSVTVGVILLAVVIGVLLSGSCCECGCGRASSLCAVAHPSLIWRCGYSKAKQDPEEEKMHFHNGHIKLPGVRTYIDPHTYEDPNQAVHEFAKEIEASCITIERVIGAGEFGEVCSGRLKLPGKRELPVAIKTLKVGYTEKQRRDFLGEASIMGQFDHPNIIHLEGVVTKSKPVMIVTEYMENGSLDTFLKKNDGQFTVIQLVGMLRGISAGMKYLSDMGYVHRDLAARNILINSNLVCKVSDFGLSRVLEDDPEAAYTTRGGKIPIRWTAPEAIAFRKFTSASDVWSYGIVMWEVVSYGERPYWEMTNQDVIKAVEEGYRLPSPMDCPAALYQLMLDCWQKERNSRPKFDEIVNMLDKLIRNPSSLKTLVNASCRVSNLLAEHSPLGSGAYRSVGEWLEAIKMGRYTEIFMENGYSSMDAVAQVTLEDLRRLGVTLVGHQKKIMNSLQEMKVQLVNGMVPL

[7] = target: T2, Cytoplasmic tyrosine-protein kinase BMX (Homo sapiens) (UniProt P51813); test: Competitive binding affinity to BMX (unknown origin) at 10 uM in presence of ATP relative to control
T2 sequence (whole entry): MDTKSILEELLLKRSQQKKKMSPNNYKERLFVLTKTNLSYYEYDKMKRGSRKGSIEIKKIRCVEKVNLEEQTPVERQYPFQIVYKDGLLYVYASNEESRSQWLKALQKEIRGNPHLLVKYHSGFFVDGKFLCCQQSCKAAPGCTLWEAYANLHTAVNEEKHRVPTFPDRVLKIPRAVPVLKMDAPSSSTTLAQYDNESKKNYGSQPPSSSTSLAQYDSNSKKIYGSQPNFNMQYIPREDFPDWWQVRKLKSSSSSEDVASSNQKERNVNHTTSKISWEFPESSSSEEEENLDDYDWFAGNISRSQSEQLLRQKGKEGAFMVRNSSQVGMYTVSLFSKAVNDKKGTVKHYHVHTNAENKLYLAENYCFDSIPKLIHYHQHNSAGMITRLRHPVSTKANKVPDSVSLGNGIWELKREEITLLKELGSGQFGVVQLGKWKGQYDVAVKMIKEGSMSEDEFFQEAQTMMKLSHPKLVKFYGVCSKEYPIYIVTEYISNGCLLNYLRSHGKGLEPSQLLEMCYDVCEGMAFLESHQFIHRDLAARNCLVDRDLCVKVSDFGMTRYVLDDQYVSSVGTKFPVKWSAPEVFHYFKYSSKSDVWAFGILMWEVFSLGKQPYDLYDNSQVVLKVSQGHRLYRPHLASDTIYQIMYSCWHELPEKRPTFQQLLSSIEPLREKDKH

[8] = target: Casein kinase I isoform gamma-2 (Homo sapiens) (UniProt P78368); test: Competitive binding affinity to CSNK1G2 (unknown origin) at 10 uM in presence of ATP relative to control
Chain of Casein kinase I isoform gamma-2 (Homo sapiens) (P78368 whole entry, looked up, canonical isoform): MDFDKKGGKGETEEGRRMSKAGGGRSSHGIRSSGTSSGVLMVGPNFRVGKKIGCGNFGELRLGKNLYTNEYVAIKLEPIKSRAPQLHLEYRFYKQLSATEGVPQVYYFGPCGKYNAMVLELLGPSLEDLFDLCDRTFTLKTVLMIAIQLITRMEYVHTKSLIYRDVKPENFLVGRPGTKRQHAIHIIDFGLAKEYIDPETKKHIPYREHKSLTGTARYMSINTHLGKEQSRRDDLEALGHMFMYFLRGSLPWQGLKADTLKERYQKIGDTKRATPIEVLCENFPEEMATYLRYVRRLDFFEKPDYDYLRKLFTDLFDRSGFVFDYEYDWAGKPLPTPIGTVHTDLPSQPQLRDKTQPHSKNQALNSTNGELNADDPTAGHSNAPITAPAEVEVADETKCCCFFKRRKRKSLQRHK

[9] = target: Dual specificity protein kinase CLK4 (Homo sapiens) (UniProt Q9HAZ1); test: Competitive binding affinity to CLK4 (unknown origin) at 10 uM in presence of ATP relative to control
Chain of Dual specificity protein kinase CLK4 (Homo sapiens) (Q9HAZ1 whole entry, looked up): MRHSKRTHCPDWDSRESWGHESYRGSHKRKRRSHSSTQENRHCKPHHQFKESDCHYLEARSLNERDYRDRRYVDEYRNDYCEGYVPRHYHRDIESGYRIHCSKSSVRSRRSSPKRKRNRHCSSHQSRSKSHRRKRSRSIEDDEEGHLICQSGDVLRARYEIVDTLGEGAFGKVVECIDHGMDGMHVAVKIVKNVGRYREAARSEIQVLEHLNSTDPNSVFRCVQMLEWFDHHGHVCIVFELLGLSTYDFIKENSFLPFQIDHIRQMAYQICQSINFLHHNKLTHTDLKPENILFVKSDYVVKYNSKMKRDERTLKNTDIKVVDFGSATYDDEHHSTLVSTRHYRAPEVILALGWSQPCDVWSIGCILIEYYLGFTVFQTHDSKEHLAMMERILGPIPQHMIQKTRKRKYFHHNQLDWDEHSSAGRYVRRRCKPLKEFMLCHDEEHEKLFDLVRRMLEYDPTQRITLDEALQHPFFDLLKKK

[10] = target: Calcium/calmodulin-dependent protein kinase type II subunit alpha (Homo sapiens) (UniProt Q9UQM7); test: Competitive binding affinity to CAMK2A (unknown origin) at 10 uM in presence of ATP relative to control
Chain of Calcium/calmodulin-dependent protein kinase type II subunit alpha (Homo sapiens) (Q9UQM7 whole entry): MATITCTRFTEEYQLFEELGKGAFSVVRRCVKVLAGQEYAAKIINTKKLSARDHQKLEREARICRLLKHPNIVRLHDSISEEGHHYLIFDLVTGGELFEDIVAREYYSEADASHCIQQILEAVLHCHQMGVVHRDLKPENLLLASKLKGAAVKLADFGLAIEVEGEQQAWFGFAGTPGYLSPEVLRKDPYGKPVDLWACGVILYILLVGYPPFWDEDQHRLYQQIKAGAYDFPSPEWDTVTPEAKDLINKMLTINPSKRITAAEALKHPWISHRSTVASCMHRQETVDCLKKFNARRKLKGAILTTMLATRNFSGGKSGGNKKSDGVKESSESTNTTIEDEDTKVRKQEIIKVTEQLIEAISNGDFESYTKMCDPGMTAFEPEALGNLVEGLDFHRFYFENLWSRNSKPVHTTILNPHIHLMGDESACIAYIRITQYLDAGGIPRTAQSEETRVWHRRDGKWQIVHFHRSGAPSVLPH

Chain of LIM domain kinase 1 (P53667 whole entry, looked up, the tested form may be a part): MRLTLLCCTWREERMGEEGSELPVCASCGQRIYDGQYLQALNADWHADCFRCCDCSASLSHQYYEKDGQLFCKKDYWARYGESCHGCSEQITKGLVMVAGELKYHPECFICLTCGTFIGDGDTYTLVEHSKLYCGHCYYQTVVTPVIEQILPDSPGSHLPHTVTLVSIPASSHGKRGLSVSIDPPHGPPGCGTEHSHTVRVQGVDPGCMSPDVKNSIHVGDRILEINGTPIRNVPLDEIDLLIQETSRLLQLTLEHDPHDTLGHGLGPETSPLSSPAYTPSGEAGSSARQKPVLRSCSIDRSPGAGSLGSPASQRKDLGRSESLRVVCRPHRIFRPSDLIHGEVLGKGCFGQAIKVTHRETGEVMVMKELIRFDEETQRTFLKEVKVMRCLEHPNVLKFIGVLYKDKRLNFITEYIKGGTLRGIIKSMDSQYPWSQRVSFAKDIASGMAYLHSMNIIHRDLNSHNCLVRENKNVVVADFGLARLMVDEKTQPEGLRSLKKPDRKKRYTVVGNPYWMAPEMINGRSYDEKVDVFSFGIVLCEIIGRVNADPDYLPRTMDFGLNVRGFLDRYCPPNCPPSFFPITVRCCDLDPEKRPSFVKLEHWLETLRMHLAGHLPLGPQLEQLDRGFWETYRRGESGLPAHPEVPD

| Structure (SMILES) | inhibition (LIM domain kinase 1) | inhibition [1] | inhibition [2] | inhibition [3] | inhibition [4] | inhibition [5] | inhibition [6] | inhibition [7] | inhibition [8] | inhibition [9] | inhibition [10] |
| --- | --- | --- | --- | --- | --- | --- | --- | --- | --- | --- | --- |
| CS(=O)(=O)CCCOc1cccc2c1ccn2-c1ccnc(N[C@H]2CC[C@H](C(=O)N3CCC(O)CC3)CC2)n1 | > 85% | – | – | – | – | – | – | – | – | – | – |
| O[C@H]1CC[C@H](Nc2nccc(-n3ccc4ccccc43)n2)CC1 | 77% | 84% | < 50% | < 50% | < 50% | < 50% | < 50% | < 50% | < 50% | 95% | 89% |
| N[C@H]1CC[C@H](Nc2nccc(-n3nnc4ccccc43)n2)CC1 | < 50% | 100% | < 50% | < 50% | < 50% | < 50% | < 50% | < 50% | 100% | 100% | 84% |
| O[C@H]1CC[C@H](Nc2nccc(-n3nnc4ccccc43)n2)CC1 | 87% | 96% | < 50% | < 50% | < 50% | < 50% | < 50% | < 50% | 50% | 98% | 88% |
| O[C@H]1CC[C@H](Nc2nccc(-n3ncc4ccccc43)n2)CC1 | 88% | 97% | < 50% | < 50% | < 50% | < 50% | < 50% | < 50% | < 50% | 99% | 94% |
| O=C([C@H]1CC[C@H](Nc2nccc(-n3nnc4ccccc43)n2)CC1)N1CCOCC1 | 78% | 95% | < 50% | < 50% | < 50% | < 50% | < 50% | < 50% | 76% | 94% | < 50% |
| O[C@H]1CC[C@H](Nc2nccc(-c3n[nH]c4ccccc34)n2)CC1 | 96% | 99% | 68% | < 50% | 98% | 99% | < 50% | < 50% | 74% | 100% | 94% |
